Test results as given in article PMC8521395 (Journal of Antimicrobial Chemotherapy, 2021).
Values belong to the compound of their own block, whether it stands above or below them.

Tests used:
Type in all cases: cell-based, Escherichia coli
WT E. coli cells = test: Macromolecular synthesis; conditions: nalidixic acid 40 mg/L (10×MIC), AB medium without casamino acids, single experiment
E. coli = test: MIC of chloramphenicol and nalidixic acid in AB medium; conditions: printed as the concentration equal to 10×MIC
MG1655 = test: MIC determination by broth microdilution; conditions: MG1655, non-cation-adjusted Mueller-Hinton broth (MHB-I), low-binding plastic, 37°C, 18 h, turbidity OD595
NrdA protein = test: Western-blot analysis of NrdA protein level; conditions: 8 μM PNA-peptide, 3 h, AB medium, WT cells, band intensity relative to WT
Strain SMR14350 = test: In vivo double-stranded DNA break visualization; conditions: ciprofloxacin 0.0125 mg/L, 4 h, AB medium, mean±SD of three determinations
Procedure, shortened: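 E. coli Gam-GFP reporter strain SMR14350 grown exponentially at 37°C in AB minimal medium (10 mg/L thiamine, 0.2% glucose, 0.5% casamino acids), diluted to OD450 0.05. PNA-peptide test compound (8 μM) or ciprofloxacin (0.0125 mg/L) added with anhydrotetracycline (10 mg/L) to induce Gam-GFP, for 4 h. Foci scored by fluorescence microscopy in three independent experiments (2553–3860 cells per condition).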

[1] = test system: WT carrying pCC:nrdAByfaE; test: Time-kill assay, WT carrying pCC:nrdAByfaE; conditions: 50 μM HU, 5 h, MHB-I

10×MIC (E. coli): 40 µg/mL
Compound: CCn1cc(C(=O)O)c(=O)c2ccc(C)nc21 [nalidixic acid]
DNA synthesis (DNA replication) (WT E. coli cells): faster cessation of DNA replication

Compound: H-(KFF)3K-eg1-ATTGAT TGC G -NH2 [PNA5866]
MIC (MG1655): 16 µM
decrease of cellular NrdA protein level (NrdA protein): did not inhibit NrdA protein levels

Compound: O=C(O)c1cn(C2CC2)c2cc(N3CCNCC3)c(F)cc2c1=O [ciprofloxacin]
percentage of cells with Gam-GFP foci (Strain SMR14350): 51.9 ± 6.9%

Compound: NC(=O)NO [HU, hydroxyurea]
reduction in cfu/mL, HU alone [1]: < 1 log

10×MIC (E. coli): 80 µg/mL
Compound: O=C(N[C@H](CO)[C@H](O)c1ccc([N+](=O)[O-])cc1)C(Cl)Cl [chloramphenicol]
